What all share (format): functional
Assay [1] has as its system Splenocyte. Put plainly: Induction of IFN in C3H/HeJ mouse splenocytes at 100 nM. A digest of the protocol:
(§1)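 Mouse splenocytes are suspended at 2 × 10⁶ cells/mL in MEM with 5% fetal calf serum, penicillin and streptomycin. They are mixed 1:1 with compound (DMSO stock diluted 500-fold in medium) and cultured 18 h at 37 °C in 5% CO₂. Supernatants are filter-sterilized and stored at -80 °C. IFN (IU/mL) is measured by L929/vesicular stomatitis virus bioassay.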

The subject of assay [2] is Splenocyte. As to the kind of experiment: Induction of IFN in C3H/HeJ mouse splenocytes at 10 nM. A digest of the protocol: as §1
In assay [3] the test system is Splenocyte. As to the kind of experiment: Induction of IFN in C3H/HeJ mouse splenocytes at 30 nM. A digest of the protocol:
as §1

The subject of assay [4] is Mus musculus. Put plainly: Induction of IFN in BALB/c mice at 0.1 mg/kg, po.
Assay [5] deals with Mus musculus. Put plainly: Induction of IFN in BALB/c mice at 0.3 mg/kg, po.
In assay [6] the test system is Splenocyte. As to the kind of experiment: Induction of IFN in C3H/HeJ mouse splenocytes at 3 nM. A digest of the protocol: as §1

In the case of `CCCCNc1nc(N)c2nc(O)n(Cc3ccccc3Cl)c2n1`, the Activity in the assay on Splenocyte [1] is reported as 4.5 IU/ml; in the assay on Splenocyte [2], below 0.5 IU/ml; with Splenocyte [3] it was 2 IU/ml.
`COCCNc1nc(N)c2nc(O)n(Cc3ccc(F)cc3)c2n1`: the Activity in the assay with Splenocyte [1] is recorded as 8.3 IU/ml; in the assay on Splenocyte [2] it was below 0.5 IU/ml; in the assay on Mus musculus [4], 54 IU/ml; in the assay on Splenocyte [3], 4.8 IU/ml; in the assay on Mus musculus [5] it was 521 IU/ml.
Turning to `CCCCNc1nc(N)c2nc(O)n(Cc3ccc(-c4ccccc4)cc3)c2n1`, the Activity in the assay with Splenocyte [1] was 3.4 IU/ml; in the assay with Splenocyte [3] it was 0.5 IU/ml.
With `CCCCNc1nc(N)c2nc(O)n(CC(C)(C)O)c2n1`, the Activity in the assay on Splenocyte [1] is 0.6 IU/ml; with Splenocyte [3], below 0.5 IU/ml; in the assay on Mus musculus [5] it was below 5 IU/ml.
As to `CCCCNc1nc(N)c2nc(O)n(Cc3ccc(OCc4ccccc4)cc3)c2n1`, the Activity with Splenocyte [1] was 10.6 IU/ml; in the assay on Splenocyte [3] it was below 0.5 IU/ml.
Regarding `Nc1nc(NCc2ccncc2)nc2c1nc(O)n2Cc1ccc(F)cc1`, the Activity was 5.2 IU/ml with Splenocyte [1]; below 0.5 IU/ml with Splenocyte [6]; 11.1 IU/ml with Splenocyte [2]; 19 IU/ml with Mus musculus [4]; 492 IU/ml in the assay on Mus musculus [5].
As for `CCCCNc1nc(N)c2nc(O)n(Cc3cnccn3)c2n1`, the values for the Activity in the assay on Splenocyte [1], with Splenocyte [2] and in the assay with Splenocyte [3] were 4.2 IU/ml, below 0.5 IU/ml and 2.9 IU/ml, respectively.
On to `COCCNc1nc(N)c2nc(O)n(Cc3ccccc3)c2n1`, for which the Activity is reported as 7.1 IU/ml with Splenocyte [1], 44 IU/ml in the assay on Mus musculus [4], below 0.5 IU/ml in the assay on Splenocyte [3] and 639 IU/ml in the assay on Mus musculus [5].
For `CCCCNc1nc(N)c2nc(O)n(Cc3ccncc3)c2n1`, the Activity with Splenocyte [1] is reported as 4.3 IU/ml; in the assay on Splenocyte [6] it was below 0.5 IU/ml; with Splenocyte [2], 4.2 IU/ml; in the assay with Mus musculus [4], 21 IU/ml; in the assay on Splenocyte [3] it was 11.9 IU/ml.
Take `Nc1nc(NCc2ccncc2)nc2c1nc(O)n2Cc1ccccc1`: the Activity is listed as 9.1 IU/ml in the assay with Splenocyte [1]; below 0.5 IU/ml in the assay on Splenocyte [6]; 2.2 IU/ml in the assay with Splenocyte [2]; below 5 IU/ml with Mus musculus [4]; 3.9 IU/ml in the assay with Splenocyte [3]; 73 IU/ml with Mus musculus [5].
For `CCCCNc1nc(N)c2nc(O)n(Cc3ccc(C)cc3)c2n1`, the Activity in the assay with Splenocyte [1] is listed as 2 IU/ml; in the assay with Splenocyte [6], below 0.5 IU/ml; with Splenocyte [2], 9.2 IU/ml; in the assay with Mus musculus [4], 28 IU/ml; with Splenocyte [3] it was 6.2 IU/ml; with Mus musculus [5], 356 IU/ml.
For the compound `CCCCNc1nc(N)c2nc(O)n(Cc3cccc(Cl)c3)c2n1`, the Activity with Splenocyte [1] is on record as 4.4 IU/ml; with Splenocyte [2] it was below 0.5 IU/ml; in the assay with Splenocyte [3] it was 2.8 IU/ml.
With `CCCCNc1nc(N)c2nc(O)n(Cc3ccc(Cl)c(Cl)c3)c2n1`, the Activity is 10 IU/ml with Splenocyte [1]; below 0.5 IU/ml with Splenocyte [6]; 0.8 IU/ml in the assay on Splenocyte [2]; below 5 IU/ml in the assay on Mus musculus [4]; 136 IU/ml with Mus musculus [5].
Turning to `CCCCNc1nc(N)c2nc(O)n(Cc3ccc(C)nc3Cl)c2n1`, the Activity is 3.4 IU/ml in the assay on Splenocyte [1], below 0.5 IU/ml in the assay with Splenocyte [6], 8.4 IU/ml in the assay on Splenocyte [2] and below 5 IU/ml with Mus musculus [4].
As for `CCCCNc1nc(N)c2nc(O)n(Cc3cccc(C)c3)c2n1`, the values for the Activity in the assay on Splenocyte [1], with Splenocyte [2] and in the assay on Splenocyte [3] were 5.5 IU/ml, below 0.5 IU/ml and 3 IU/ml, respectively.
On to `CCCCNc1nc(N)c2nc(O)n(Cc3ccccc3C)c2n1`, for which the values for the Activity with Splenocyte [1], in the assay on Splenocyte [2] and in the assay on Splenocyte [3] were 3.6 IU/ml, below 0.5 IU/ml and 3 IU/ml, respectively.
As for `CCCCNc1nc(N)c2nc(O)n(Cc3cccnc3C)c2n1`, the Activity with Splenocyte [1] was 3 IU/ml; with Splenocyte [6] it was below 0.5 IU/ml; with Splenocyte [2], 12.8 IU/ml; in the assay on Splenocyte [3] it was 8.3 IU/ml.
`Nc1nc(NCc2ccccc2)nc2c1nc(O)n2Cc1ccccc1`: the Activity in the assay with Splenocyte [1] is 80.4 IU/ml; in the assay on Splenocyte [6], below 0.5 IU/ml; in the assay with Splenocyte [2], 44.4 IU/ml; in the assay on Mus musculus [4] it was 203 IU/ml; in the assay with Mus musculus [5], 398 IU/ml.
Consider `CCCCNc1nc(N)c2nc(O)n(Cc3cnccc3Cl)c2n1`, for which the Activity with Splenocyte [1] is reported as 4.2 IU/ml; in the assay with Splenocyte [3], below 0.5 IU/ml.
For the compound `CCCCNc1nc(N)c2nc(O)n(Cc3ccc(F)cc3)c2n1`, the Activity in the assay on Splenocyte [1] is on record as 4.2 IU/ml; with Splenocyte [6], below 0.5 IU/ml; in the assay on Splenocyte [2], 12.8 IU/ml; in the assay on Mus musculus [4] it was 139 IU/ml; with Mus musculus [5] it was 313 IU/ml.
`CCCCNc1nc(N)c2nc(O)n(Cc3ccc(C(C)(C)C)cc3)c2n1`: the Activity with Splenocyte [1] is given as 13 IU/ml; with Splenocyte [2] it was below 0.5 IU/ml; with Splenocyte [3], 4.4 IU/ml; in the assay on Mus musculus [5] it was below 5 IU/ml.
As to `CCCCNc1nc(N)c2nc(O)n(CC3CCCCC3)c2n1`, the Activity with Splenocyte [1] is recorded as 3.7 IU/ml; in the assay on Splenocyte [2] it was below 0.5 IU/ml; with Splenocyte [3], 1.7 IU/ml.
`CCCCNc1nc(N)c2nc(O)n(CCc3ccccc3)c2n1` showed an Activity with Splenocyte [1] below 0.5 IU/ml.
Turning to `CCCCNc1nc(N)c2nc(O)n(Cc3ccccn3)c2n1`, the Activity in the assay on Splenocyte [1] is on record as 9.1 IU/ml; in the assay with Splenocyte [2], below 0.5 IU/ml; in the assay on Splenocyte [3] it was 7.4 IU/ml; in the assay with Mus musculus [5] it was below 5 IU/ml.
Consider `CCCCNc1nc(N)c2nc(O)n(Cc3ccccc3)c2n1`, for which the Activity in the assay on Splenocyte [1] is listed as 3.4 IU/ml; in the assay with Mus musculus [4] it was 113 IU/ml; with Splenocyte [3], below 0.5 IU/ml; in the assay on Mus musculus [5], 465 IU/ml.
As to `CCCCNc1nc(N)c2nc(O)n(Cc3ccc(O)cc3)c2n1`, the Activity with Splenocyte [1] is 3.1 IU/ml; in the assay with Splenocyte [6], below 0.5 IU/ml; in the assay with Splenocyte [2], 12.4 IU/ml; with Mus musculus [5] it was 20 IU/ml.
`CCCCNc1nc(N)c2nc(O)n(Cc3ccc(CCCC)cc3)c2n1`: the figures for the Activity in the assay on Splenocyte [1], with Splenocyte [3] and in the assay with Mus musculus [5] were 11 IU/ml, below 0.5 IU/ml and below 5 IU/ml, respectively.
Turning to `CCCCNc1nc(N)c2nc(O)n(Cc3ccc4ccccc4c3)c2n1`, the Activity is 17.4 IU/ml with Splenocyte [1], below 0.5 IU/ml with Splenocyte [2], 7.1 IU/ml with Splenocyte [3] and below 5 IU/ml in the assay with Mus musculus [5].
For `CCCCNc1nc(N)c2nc(O)n(Cc3ccc(Cl)nc3Cl)c2n1`, the Activity with Splenocyte [1] is reported as 5.7 IU/ml; with Splenocyte [2], below 0.5 IU/ml; in the assay on Mus musculus [4] it was 42 IU/ml; in the assay on Splenocyte [3] it was 14.6 IU/ml.
With `Nc1nc(NCc2ccccc2)nc2c1nc(O)n2Cc1ccc(F)cc1`, the Activity in the assay with Splenocyte [1] is given as 4.5 IU/ml; in the assay with Splenocyte [3] it was below 0.5 IU/ml; with Mus musculus [5], below 5 IU/ml.
For the compound `CCCCNc1nc(N)c2nc(O)n(CC(C)C)c2n1`, the Activity in the assay with Splenocyte [1] is reported as 4.1 IU/ml; in the assay on Splenocyte [3], below 0.5 IU/ml.

The values above are taken from ChEMBL document CHEMBL1139013, “Synthesis and biological evaluation of novel 9-substituted-8-hydroxyadenine derivatives as potent interferon inducers” (J Med Chem, 2006).
